Compound activity as filed in PubChem BioAssay.
Compounds with a hit are over-represented: about 2.6% of the library has one in this group of screens.
NPY2 pot ag: potentiates or activates human NPY-Y2 receptor | P49146 | cells expressing NPY-Y2, potentiator/agonist read-out | activation, % at 3.6 µM | actives 0.45% (n = 220,000); in the data active means activation above about 27%;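 further: cells stimulated with NPY near EC25 plus isoproterenol at EC100; 0% = vehicle plus submaximal agonist and 100% = vehicle plus saturating agonist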
Target sequence (P49146 whole entry, looked up): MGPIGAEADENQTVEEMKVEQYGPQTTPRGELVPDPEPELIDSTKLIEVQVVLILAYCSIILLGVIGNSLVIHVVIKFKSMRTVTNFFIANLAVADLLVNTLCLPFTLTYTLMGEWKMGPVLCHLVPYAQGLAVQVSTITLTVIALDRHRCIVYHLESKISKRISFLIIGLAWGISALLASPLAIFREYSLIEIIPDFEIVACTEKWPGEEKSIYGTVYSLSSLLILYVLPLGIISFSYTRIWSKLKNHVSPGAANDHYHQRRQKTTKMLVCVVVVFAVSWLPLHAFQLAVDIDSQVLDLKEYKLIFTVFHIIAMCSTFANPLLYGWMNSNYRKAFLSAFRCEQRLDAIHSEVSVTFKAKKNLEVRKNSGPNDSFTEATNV
NPY-Y1 PAM-ag: potentiates or activates human NPY-Y1 receptor; P25929; NPY-Y1 expressing cells, potentiator/agonist activation; activation, % at 3.6 µM; actives 0.37% (n = 220,000); AID 1304; in the data active means activation above about 33%, passing the limit was not always enough;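 further: cells stimulated with NPY at EC10 then isoproterenol at EC100; 0% = low agonist plus stimulus and 100% = saturating agonist plus stimulus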
bCat nuc transl: beta-catenin nuclear translocation modulation | actives 0.3% (n = 190,000) | HeLa beta-catenin nuclear translocation, immunofluorescence imaging | AID 1665 | nuclear translocation activity, % at 5 µM;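 active means nuclear translocation activity above 50% at 5 µM, with a well cell count of 50 or more; inconclusive means wells under 50 cells across six images, flagged as toxic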;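 further: per-cell ratio of nuclear to cytoplasmic median beta-catenin stain intensity; plate controls were DMSO negative control for no effect and GSK-3 inhibitor IX positive control for full effect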
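Assay system: human HeLa cells, native beta-catenin; doses: 5 µM primary, 0.02–20 µM confirmation; incubation: compound treatment 24 h, 37°C, 5% CO2; technique: fluorescence imaging of beta-catenin antibody stain plus DAPI; measure: % activation, nuclear-to-cytoplasmic median beta-catenin signal ratio per cell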
NPY-Y1 antag: NPY-Y1 (human) receptor antagonism; AID 1040; P25929; inhibition, % at 3.6 µM; actives 1% (n = 200,000); HEK293-CNG Y1 cells, membrane potential fluorescence; NPY at EC95, then isoproterenol;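 active means inhibition above the campaign mean inhibition of all tested compounds plus 3 SD, cut at about 20% in these data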;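 further: 0% = DMSO wells given NPY plus isoproterenol and 100% = isoproterenol alone without NPY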
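Material: HEK293 Y1/CNG channel cell line; also added: NPY (25 nM), isoproterenol (1 µM), Ro 20-1724 (25 µM); doses: one concentration, 3.6 µM, in 0.4% DMSO; schedule: compound incubation 1 h at room temperature, readout 45 min post-stimulation; technique: membrane potential fluorescence; measure: fluorescence ratio normalized to % inhibition between controls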
NPY-Y2 antag: NPY-Y2 (human) receptor antagonism; inhibition, % at 2.7 µM; AID 793; NPY-Y2 expressing cells, antagonist mode; P49146; actives 0.99% (n = 140,000); in the data active means inhibition above about 17%;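 further: 0% = vehicle with agonist challenge and 100% = reference antagonist with challenge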
MT stabilize HCS: microtubule stabilization, imaging screen; HeLa tubulin immunostaining HCS, 24 h; share of cells brighter than vehicle mean+2SD; % tubulin-high responders, % at 10 µM; actives 0.83% (n = 200,000);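 active means plate Z-score above 3 for both tubulin-high and condensed-nucleus cell shares, with cell loss under 80%, at 10 µM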;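 further: anti alpha tubulin signal scored within the nucleus-defined area of each cell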
An asterisk follows results filed as active.

For CC(=O)N1N=C(c2cccc([N+](=O)[O-])c2)OC1c1cccc(Br)c1 (centres undefined) the results were NPY2 pot ag 6, NPY-Y1 PAM-ag 4, bCat nuc transl 66*, NPY-Y1 antag 3 and MT stabilize HCS 24*.
For Cc1cc(C)cc(OCC(=O)O/N=C(\N)c2cccnc2)c1 the results were NPY2 pot ag -12, NPY-Y1 PAM-ag -1 and bCat nuc transl 0.
For C=CCn1c(SCC(=O)N2CCc3ccccc3C2)nc2sc(CC)cc2c1=O the results were NPY2 pot ag -14, NPY-Y1 PAM-ag 24, bCat nuc transl -1, NPY-Y1 antag 4, NPY-Y2 antag 9 and MT stabilize HCS 3.
Cc1noc(/C=C/c2cccs2)c1S(=O)(=O)N1CCC(C(=O)NCCCN2CCC(C)CC2)CC1 was read as NPY2 pot ag -15, NPY-Y1 PAM-ag -6, bCat nuc transl -2, NPY-Y1 antag 2 and MT stabilize HCS 2.
`Cc1cccc(NC(=O)c2cc(N3CCOCC3)nc3ccccc23)c1` gave NPY2 pot ag -14, NPY-Y1 PAM-ag -69, bCat nuc transl 1, NPY-Y1 antag 16, NPY-Y2 antag 4 and MT stabilize HCS 2.
COc1ccc(C(c2nnnn2Cc2cccs2)N2CCN(c3ccccc3F)CC2)cc1OC (centres undefined) was read as NPY2 pot ag -2, NPY-Y1 PAM-ag 11, bCat nuc transl -1, NPY-Y1 antag 4, NPY-Y2 antag 4 and MT stabilize HCS 2.
For COc1ccccc1NC(=O)COc1ccc(Br)cc1CNC1CCCC1 the results were NPY2 pot ag -10, NPY-Y1 PAM-ag -20, bCat nuc transl 0, NPY-Y1 antag 21* and MT stabilize HCS 3.
For CN(c1ccccc1)S(=O)(=O)c1ccc(C(=O)OCC(=O)NCc2cccs2)cc1 the results were NPY2 pot ag -6, NPY-Y1 PAM-ag 18 and bCat nuc transl 2.
Screening CCN(CC)c1ccc(C(=O)n2cnc3ccccc32)cc1 returned NPY2 pot ag 6, NPY-Y1 PAM-ag 13, bCat nuc transl 6, NPY-Y1 antag -1, NPY-Y2 antag 5 and MT stabilize HCS 22*.
Screening O=C(c1cnn2c1NC(c1ccco1)CC2C(F)(F)F)N1CCN(c2cccc(Cl)c2)CC1 (centres undefined) returned NPY2 pot ag 25, NPY-Y1 PAM-ag 4, bCat nuc transl 44, NPY-Y1 antag -4, NPY-Y2 antag 7 and MT stabilize HCS 45*.
Screening O=C(CNC(=O)c1ccc2c(c1)OCO2)N/N=C(Br)/C=C/c1ccccc1 returned NPY2 pot ag -14, NPY-Y1 PAM-ag -19, bCat nuc transl -1, NPY-Y1 antag 6, NPY-Y2 antag 3 and MT stabilize HCS 19*.
For COc1ccc(NC(=S)Nc2ccc(N(C)C(C)=O)cc2)cc1 the results were NPY2 pot ag -8, NPY-Y1 PAM-ag -13, bCat nuc transl 8, NPY-Y1 antag -2 and MT stabilize HCS 3.
Screening COc1cc(C(=O)N/N=C(\C)c2ccc3c(c2)OCO3)cc(OC)c1OC returned NPY2 pot ag -16, NPY-Y1 PAM-ag 6, bCat nuc transl 12, NPY-Y1 antag -1 and MT stabilize HCS 20*.
`COc1ccc(Br)cc1/C=C/C(=O)c1ccc(NC(C)=O)cc1` gave NPY2 pot ag -1, NPY-Y1 PAM-ag 12, bCat nuc transl 52*, NPY-Y1 antag -5, NPY-Y2 antag 4 and MT stabilize HCS 8.
For CCn1c(/C=C/N(C(C)=O)c2ccccc2)[n+](CCCS(=O)(=O)[O-])c2cc(Cl)c(Cl)cc21 the results were NPY2 pot ag -6, NPY-Y1 PAM-ag -13, bCat nuc transl 0, NPY-Y1 antag 1 and MT stabilize HCS 1.
Screening COc1cc(C(C(=O)NC2CCCCC2)N(Cc2cccs2)C(=O)Cc2c[nH]c3ccccc23)cc(OC)c1OC (centres undefined) returned NPY2 pot ag 32*, NPY-Y1 PAM-ag 5, bCat nuc transl -3, NPY-Y1 antag 3, NPY-Y2 antag 9 and MT stabilize HCS 4.
Screening CCOc1ccc(NCc2nnc(SCC(=O)Nc3cc(C)on3)n2-c2ccccc2OC)cc1 returned NPY2 pot ag -5, NPY-Y1 PAM-ag -10, bCat nuc transl 1, NPY-Y1 antag -4, NPY-Y2 antag 3 and MT stabilize HCS 24*.
Cc1ccc(C(=O)N/C(=C\c2ccc3c(c2)OCO3)C(=O)Nc2ccc(C(=O)O)cc2)cc1 was read as NPY2 pot ag -4, NPY-Y1 PAM-ag -14, bCat nuc transl -1, NPY-Y1 antag -2 and MT stabilize HCS 9.
`CC(NC(=O)CNC(=O)C(Cc1ccccc1)NC(=O)OCc1ccccc1)C(N)=O` (centres undefined) gave NPY2 pot ag 14, NPY-Y1 PAM-ag -3, bCat nuc transl -2, NPY-Y1 antag 0 and MT stabilize HCS 3.
Cc1ccc(OCC(O)Cn2c(=N)n(Cc3ccccc3)c3ccccc32)cc1 (centres undefined) was read as NPY2 pot ag -23, NPY-Y1 PAM-ag -43, bCat nuc transl -4, NPY-Y1 antag 23*, NPY-Y2 antag 32* and MT stabilize HCS 7.
For COc1ccc(C2(NC(C)=O)CCN(C(=O)c3ccco3)CC2)cc1 the results were NPY2 pot ag 12, NPY-Y1 PAM-ag 29, bCat nuc transl -1, NPY-Y1 antag -2, NPY-Y2 antag -3 and MT stabilize HCS 5.
Screening COc1cccc(S(=O)(=O)NCc2ccc(C(=O)Nc3ccc(Cl)c(Cl)c3)cc2)c1 returned NPY2 pot ag 23, NPY-Y1 PAM-ag 44*, bCat nuc transl -2, NPY-Y1 antag -12, NPY-Y2 antag 1 and MT stabilize HCS 2.
`Cn1cnnc1SC1c2cccc3cccc(c23)C1NS(=O)(=O)c1ccccc1` (centres undefined) gave NPY2 pot ag 4, NPY-Y1 PAM-ag -7, bCat nuc transl -1, NPY-Y1 antag 4, NPY-Y2 antag -1 and MT stabilize HCS 4.
Screening Cc1cc(C)c2nc3nc(C)c(C)cc3c(N)c2c1 returned NPY2 pot ag -5, NPY-Y1 PAM-ag 17, bCat nuc transl 2, NPY-Y1 antag 0 and MT stabilize HCS 3.
For CCc1ccc(/C=N/NC(=O)c2cc(C3CC3)nc3ccccc23)s1 the results were NPY2 pot ag -3, NPY-Y1 PAM-ag -21, NPY-Y1 antag 14, NPY-Y2 antag 1 and MT stabilize HCS 41*.
`CC1CCN(C(=O)CNC(=O)c2cccc(OC(F)F)c2)CC1` gave NPY2 pot ag 0, NPY-Y1 PAM-ag -14, bCat nuc transl 0, NPY-Y1 antag 0 and MT stabilize HCS 2.
CCc1nnc(NC(=O)CSc2nccn2-c2cccc(C)c2C)s1 was read as NPY2 pot ag 11, NPY-Y1 PAM-ag 10, bCat nuc transl 0, NPY-Y1 antag -7, NPY-Y2 antag 5 and MT stabilize HCS 19*.
CN(C)c1nc(NCc2ccccc2)nc(SCC(=O)Nc2ccccc2Cl)n1 was read as NPY2 pot ag -3, NPY-Y1 PAM-ag 2, bCat nuc transl -1, NPY-Y1 antag 26*, NPY-Y2 antag 43* and MT stabilize HCS 3.
